Source: PubChem BioAssay AID493019 (Circadian Research, Kay Laboratory, University of …, 2011)

How the values were obtained:
[1] = test system: U2OS Bmal1-dLuc circadian period lengthening, luminescence; assay: clock period lengtheners with kinase target profiling – cell-based, U2OS Bmal1-dLuc, CKIdelta, CKIalpha, ERK2, CDK7, mechanism study for circadian clock modulator project, late-stage follow-up (AID 493019)
How it was run: (§1)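 Material – U2OS osteosarcoma cells carrying Bmal1-dLuc reporter, plus in vitro kinases · Times – circadian recording 5 days, kinase reaction 3 h at 30 °C · Signal – luciferase luminescence every 100 min, Kinase-Glo residual-ATP luminescence for kinases · Measure – doses lengthening fitted rhythm period 5, 10, 15 h, kinase IC50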

[2] = target: Casein kinase I isoform delta (Homo sapiens) (UniProt P48730); assay: as above; details: U2OS Bmal1-dLuc circadian period lengthening, luminescence; for IC50: measured here: CKIdelta in vitro kinase
How it was run: as §1

[3] = target: Mitogen-activated protein kinase 1 (Homo sapiens) (UniProt P28482); assay: as above; details: U2OS Bmal1-dLuc circadian period lengthening, luminescence; measured here: ERK2 in vitro kinase
How it was run: as §1

[4] = target: Casein kinase I isoform alpha (Homo sapiens) (UniProt P48729); assay: as above; details: U2OS Bmal1-dLuc circadian period lengthening, luminescence; for IC50: measured here: CKIalpha in vitro kinase
How it was run: as §1

[5] = as above; details: U2OS Bmal1-dLuc circadian period lengthening, luminescence; for EC (10 h period change): measured here: 10 h period lengthening; for EC (15 h period change): measured here: 15 h period lengthening
How it was run: as §1

[6] = target: Cyclin-dependent kinase 7 (Homo sapiens) (UniProt P50613); assay: as above; details: U2OS Bmal1-dLuc circadian period lengthening, luminescence; measured here: CDK7 in vitro kinase
How it was run: as §1

EC50 ([2]; measured here: CKIdelta cell PER1 degradation)	IC50 [2]	IC50 [3]	EC50 ([4]; measured here: CKIalpha cell PER1 degradation)	IC50 [4]	IC50 [6]	SMILES	EC (5 h period change) [1]	EC (10 h period change) [5]	EC (15 h period change) [5]
9.7 µM	8.8 µM	52 µM	9.2 µM	5.6 µM	29 µM	CC(C)n1cnc2c(NCc3cccc(C(F)(F)F)c3)ncnc21	1500 nM	5.7 µM	13 µM
	21 µM	160 µM		23 µM	29 µM	CC(C)n1cnc2c(NCc3ccccc3)ncnc21	4400 nM	17 µM	38 µM
